Experimental data taken from ChEMBL document CHEMBL4376814, “Novel cyclin-dependent kinase 9 (CDK9) inhibitor with suppression of cancer stemness activity against non-small-cell lung cancer” (Eur J Med Chem, 2019).

Experiments:
A549 = assay: Induction of apoptosis in human A549 cells assessed as viable cells at 0.25 uM after 48 hrs by AnnexinV-FITC/PI staining-based flow cytometric analysis (reference value: 88.8%); assay type: functional; conditions: A549, 48 h, read-out: Activity
NCI-H1299 [1] = assay: Induction of apoptosis in human H1299 cells assessed as viable cells at 0.25 uM after 48 hrs by AnnexinV-FITC/PI staining-based flow cytometric analysis (reference value: 97.1%); assay type: functional; conditions: NCI-H1299, 48 h, read-out: Activity
NCI-H1299 [2] = assay: Induction of apoptosis in human H1299 cells assessed as late apoptotic cells at 0.25 uM after 48 hrs by AnnexinV-FITC/PI staining-based flow cytometric analysis (reference value: 1.77%); assay type: functional
[3] = tested on: Tyrosine-protein kinase ABL1 (Homo sapiens), P00519 [M351T]; assay: Inhibition of human ABL M351T mutant (27 to end residues) at 1 uM using EAIYAAPFAKKK as substrate measured after 40 mins in presence of [gamma33P]ATP by scintillation counting method relative to control
Summary of the method: (§1)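 Percent inhibition of kinase activity at a single compound concentration, measured by the outsourced Eurofins KinaseProfiler panel. Values are the mean of two independent experiments.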

[4] = target: Mitogen-activated protein kinase kinase kinase 2 (Homo sapiens) (UniProt Q9Y2U5); assay: Inhibition of full-length recombinant human MEKK2 at 1 uM using myelin basic protein as substrate measured after 40 mins in presence of [gamma33P]ATP by scintillation counting method relative to control; summary of the method: as §1
[5] = target: CDK6/cyclin D3 (Homo sapiens) (UniProt P30281+Q00534); assay: Inhibition of recombinant full-length human CDK6/cyclinD3 at 1 uM using Histone H1 as substrate measured after 40 mins in presence of [gamma33P]ATP by scintillation counting method relative to control; assay type: protein-complex assay
[6] = target: Serine/threonine-protein kinase Chk1 (Homo sapiens) (UniProt O14757); assay: Inhibition of full length recombinant human CHK1 at 1 uM using KKKVSRSGLYRSPSMPENLNRPR as substrate measured after 40 mins in presence of [gamma33P]ATP by scintillation counting method relative to control
[7] = target: Serine/threonine-protein kinase Chk2 (Homo sapiens) (UniProt O96017); assay: Inhibition of recombinant human CHK2 (5 to end residues) at 1 uM using KKKVSRSGLYRSPSMPENLNRPR as substrate measured after 40 mins in presence of [gamma33P]ATP by scintillation counting method relative to control
Summary of the method: (§2)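 Single-point inhibition at 1 µM was measured in the Eurofins KinaseProfiler panel. Values are the mean of two independent experiments.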

[8] = target: Dual specificity protein kinase CLK2 (Homo sapiens) (UniProt P49760); assay: Inhibition of recombinant human CLK2 (138 to end residues) at 1 uM using YRRAAVPPSPSLSRHSSPHQS(p) EDEEE as substrate measured after 40 mins in presence of [gamma33P]ATP by scintillation counting method relative to control; summary of the method: as §2
[9] = target: Serine/threonine-protein kinase Nek7 (Homo sapiens) (UniProt Q8TDX7); assay: Inhibition of recombinant human NEK7 (2 to end residues) at 1 uM using FLAKSFGSPNRAY as substrate measured after 40 mins in presence of [gamma33P]ATP by scintillation counting method relative to control
[10] = target: NUAK family SNF1-like kinase 2 (Homo sapiens) (UniProt Q9H093); assay: Inhibition of recombinant full-length human NUAK2 at 1 uM using KKKVSRSGLYRSPSMPENLNRPR as substrate measured after 40 mins in presence of [gamma33P]ATP by scintillation counting method relative to control
[11] = target: Protein kinase C beta type (Homo sapiens) (UniProt P05771); assay: Inhibition of recombinant human PKCbeta2 (2 to end residues) at 1 uM using histone H1 as substrate measured after 40 mins in presence of [gamma33P]ATP by scintillation counting method relative to control
[12] = tested on: Mast/stem cell growth factor receptor Kit (Homo sapiens), P10721 [D816H]; assay: Inhibition of recombinant human cKit (544 to end residues) D816H mutant at 1 uM using GGMEDIYFEFMGGKKK as substrate measured after 40 mins in presence of [gamma33P]ATP by scintillation counting method relative to control; summary of the method: as §2
[13] = target: Fibroblast growth factor receptor 2 (Homo sapiens) (UniProt P21802); assay: Inhibition of recombinant human FGFR2 (456 to 770 residues) at 1 uM using poly(Glu, Tyr) 4:1 as substrate measured after 40 mins in presence of [gamma33P]ATP by scintillation counting method relative to control
[14] = target: Fibroblast growth factor receptor 3 (Homo sapiens) (UniProt P22607); assay: Inhibition of recombinant human FGFR3 (447 to 761 residues) at 1 uM using poly(Glu, Tyr) 4:1 as substrate measured after 40 mins in presence of [gamma33P]ATP by scintillation counting method relative to control
[15] = tested on: Protein kinase C eta type (Homo sapiens), P24723 [UNDEFINED MUTATION]; assay: Inhibition of recombinant human PKCeta V108L/G109R/L392Q mutant (2 to end residues) at 1 uM using ERMRPRKRQGSVRRRV as substrate measured after 40 mins in presence of [gamma33P]ATP by scintillation counting method relative to control
[16] = tested on: Serine/threonine-protein kinase D1 (Homo sapiens), Q15139 [UNDEFINED MUTATION]; assay: Inhibition of recombinant full-length human PKCmu R135A mutant at 1 uM using KKLNRTLSVA as substrate measured after 40 mins in presence of [gamma33P]ATP by scintillation counting method relative to control
[17] = target: Rho-associated protein kinase 2 (Homo sapiens) (UniProt O75116); assay: Inhibition of human ROCK2 (11 to 552 residues) at 1 uM using KEAKEKRQEQIAKRRRLSSLRASTSKSGGSQK as substrate measured after 40 mins in presence of [gamma33P]ATP by scintillation counting method relative to control
Summary of the method: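 Percent inhibition at 1 µM was measured by the contract KinaseProfiler service (Eurofins) on the human kinase. Values are the mean of two independent experiments.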

Homo sapiens = species: Homo sapiens; assay: Inhibition of human Ros V2262A mutant (1883 to end residues) at 1 uM using KKKSPGEYVNIEFG as substrate measured after 40 mins in presence of [gamma33P]ATP by scintillation counting method relative to control; summary of the method: as §1
[18] = target: Serine/threonine-protein kinase 33 (Homo sapiens) (UniProt Q9BYT3); assay: Inhibition of recombinant full-length human STK33 at 1 uM using myelin basic protein as substrate measured after 40 mins in presence of [gamma33P]ATP by scintillation counting method relative to control
[19] = target: Transcription initiation factor TFIID subunit 1-like (Homo sapiens) (UniProt Q8IZX4); assay: Inhibition of recombinant human TAF1L (1428 to end residues) at 1 uM using RRRFRPASPLRGPPK as substrate after 120 mins in presence of [gamma33P]ATP by scintillation counting analysis relative to control
[20] = target: Serine/threonine-protein kinase VRK1 (Homo sapiens) (UniProt Q99986); assay: Inhibition of human VRK1 at 1 uM by radiometric method relative to control
Serine/threonine-protein kinase VRK1 (Homo sapiens), sequence (Q99986 whole entry): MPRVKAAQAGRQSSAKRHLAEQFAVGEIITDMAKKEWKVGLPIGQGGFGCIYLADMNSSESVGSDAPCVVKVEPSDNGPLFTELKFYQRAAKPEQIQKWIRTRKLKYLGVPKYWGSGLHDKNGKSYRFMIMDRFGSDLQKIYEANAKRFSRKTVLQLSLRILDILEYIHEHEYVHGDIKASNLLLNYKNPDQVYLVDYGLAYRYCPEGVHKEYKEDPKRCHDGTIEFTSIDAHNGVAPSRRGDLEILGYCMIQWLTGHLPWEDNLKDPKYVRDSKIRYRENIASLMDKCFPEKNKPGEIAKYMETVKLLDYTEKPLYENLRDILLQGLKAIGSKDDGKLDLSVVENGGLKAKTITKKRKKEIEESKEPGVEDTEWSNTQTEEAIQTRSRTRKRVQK

Dual specificity protein kinase CLK2 (Homo sapiens), sequence (P49760 whole entry, looked up): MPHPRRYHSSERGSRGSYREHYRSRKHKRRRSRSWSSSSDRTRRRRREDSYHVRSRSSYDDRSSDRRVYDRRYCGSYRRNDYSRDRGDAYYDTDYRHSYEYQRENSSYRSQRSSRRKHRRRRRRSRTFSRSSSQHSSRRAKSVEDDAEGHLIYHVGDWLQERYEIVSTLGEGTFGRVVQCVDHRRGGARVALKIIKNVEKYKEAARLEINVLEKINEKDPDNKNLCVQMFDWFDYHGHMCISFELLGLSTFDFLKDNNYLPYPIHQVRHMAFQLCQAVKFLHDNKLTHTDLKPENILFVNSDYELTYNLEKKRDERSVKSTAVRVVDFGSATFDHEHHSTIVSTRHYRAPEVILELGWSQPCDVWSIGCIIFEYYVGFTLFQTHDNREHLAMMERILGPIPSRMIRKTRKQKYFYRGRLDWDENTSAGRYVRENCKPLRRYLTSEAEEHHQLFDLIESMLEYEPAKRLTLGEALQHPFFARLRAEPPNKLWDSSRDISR
Protein kinase C eta type (Homo sapiens), P24723 [UNDEFINED MUTATION], sequence (P24723 whole entry, looked up, stated change not applied): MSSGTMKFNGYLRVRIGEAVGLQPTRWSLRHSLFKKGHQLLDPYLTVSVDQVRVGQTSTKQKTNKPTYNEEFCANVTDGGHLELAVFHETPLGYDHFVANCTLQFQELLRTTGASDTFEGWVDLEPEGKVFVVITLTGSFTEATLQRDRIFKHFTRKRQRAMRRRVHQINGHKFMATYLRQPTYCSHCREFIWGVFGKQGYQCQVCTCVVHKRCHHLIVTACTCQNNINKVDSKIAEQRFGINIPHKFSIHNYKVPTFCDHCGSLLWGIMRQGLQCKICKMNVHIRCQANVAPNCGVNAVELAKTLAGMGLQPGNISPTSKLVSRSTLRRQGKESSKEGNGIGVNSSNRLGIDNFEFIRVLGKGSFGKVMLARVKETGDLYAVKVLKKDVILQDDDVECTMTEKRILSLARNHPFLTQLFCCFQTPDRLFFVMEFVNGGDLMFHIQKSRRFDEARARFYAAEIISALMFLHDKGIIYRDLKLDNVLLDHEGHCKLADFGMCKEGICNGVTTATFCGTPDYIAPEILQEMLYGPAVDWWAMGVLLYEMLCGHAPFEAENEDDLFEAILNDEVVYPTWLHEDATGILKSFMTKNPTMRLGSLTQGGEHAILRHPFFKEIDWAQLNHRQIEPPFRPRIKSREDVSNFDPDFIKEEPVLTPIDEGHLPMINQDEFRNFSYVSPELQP
Protein kinase C beta type (Homo sapiens), sequence (P05771 2-671 limits assumed): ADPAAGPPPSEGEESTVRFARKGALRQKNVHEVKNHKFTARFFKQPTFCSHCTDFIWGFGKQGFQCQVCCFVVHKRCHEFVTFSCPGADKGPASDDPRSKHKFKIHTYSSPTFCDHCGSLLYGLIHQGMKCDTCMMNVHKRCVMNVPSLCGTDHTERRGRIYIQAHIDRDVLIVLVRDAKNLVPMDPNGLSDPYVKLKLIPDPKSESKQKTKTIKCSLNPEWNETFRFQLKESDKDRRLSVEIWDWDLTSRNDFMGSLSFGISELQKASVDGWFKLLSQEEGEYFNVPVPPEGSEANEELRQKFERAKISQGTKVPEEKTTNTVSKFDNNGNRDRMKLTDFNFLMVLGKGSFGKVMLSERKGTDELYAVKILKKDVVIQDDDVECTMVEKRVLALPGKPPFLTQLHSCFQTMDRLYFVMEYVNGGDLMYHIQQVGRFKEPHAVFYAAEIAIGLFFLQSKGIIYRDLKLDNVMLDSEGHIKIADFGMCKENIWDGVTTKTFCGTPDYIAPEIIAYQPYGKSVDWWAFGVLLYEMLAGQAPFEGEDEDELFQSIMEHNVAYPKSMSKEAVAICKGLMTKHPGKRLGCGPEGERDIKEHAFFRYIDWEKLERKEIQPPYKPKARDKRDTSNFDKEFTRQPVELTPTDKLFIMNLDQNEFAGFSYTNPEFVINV
Rho-associated protein kinase 2 (Homo sapiens), sequence (O75116 whole entry, looked up, the tested form may be a part): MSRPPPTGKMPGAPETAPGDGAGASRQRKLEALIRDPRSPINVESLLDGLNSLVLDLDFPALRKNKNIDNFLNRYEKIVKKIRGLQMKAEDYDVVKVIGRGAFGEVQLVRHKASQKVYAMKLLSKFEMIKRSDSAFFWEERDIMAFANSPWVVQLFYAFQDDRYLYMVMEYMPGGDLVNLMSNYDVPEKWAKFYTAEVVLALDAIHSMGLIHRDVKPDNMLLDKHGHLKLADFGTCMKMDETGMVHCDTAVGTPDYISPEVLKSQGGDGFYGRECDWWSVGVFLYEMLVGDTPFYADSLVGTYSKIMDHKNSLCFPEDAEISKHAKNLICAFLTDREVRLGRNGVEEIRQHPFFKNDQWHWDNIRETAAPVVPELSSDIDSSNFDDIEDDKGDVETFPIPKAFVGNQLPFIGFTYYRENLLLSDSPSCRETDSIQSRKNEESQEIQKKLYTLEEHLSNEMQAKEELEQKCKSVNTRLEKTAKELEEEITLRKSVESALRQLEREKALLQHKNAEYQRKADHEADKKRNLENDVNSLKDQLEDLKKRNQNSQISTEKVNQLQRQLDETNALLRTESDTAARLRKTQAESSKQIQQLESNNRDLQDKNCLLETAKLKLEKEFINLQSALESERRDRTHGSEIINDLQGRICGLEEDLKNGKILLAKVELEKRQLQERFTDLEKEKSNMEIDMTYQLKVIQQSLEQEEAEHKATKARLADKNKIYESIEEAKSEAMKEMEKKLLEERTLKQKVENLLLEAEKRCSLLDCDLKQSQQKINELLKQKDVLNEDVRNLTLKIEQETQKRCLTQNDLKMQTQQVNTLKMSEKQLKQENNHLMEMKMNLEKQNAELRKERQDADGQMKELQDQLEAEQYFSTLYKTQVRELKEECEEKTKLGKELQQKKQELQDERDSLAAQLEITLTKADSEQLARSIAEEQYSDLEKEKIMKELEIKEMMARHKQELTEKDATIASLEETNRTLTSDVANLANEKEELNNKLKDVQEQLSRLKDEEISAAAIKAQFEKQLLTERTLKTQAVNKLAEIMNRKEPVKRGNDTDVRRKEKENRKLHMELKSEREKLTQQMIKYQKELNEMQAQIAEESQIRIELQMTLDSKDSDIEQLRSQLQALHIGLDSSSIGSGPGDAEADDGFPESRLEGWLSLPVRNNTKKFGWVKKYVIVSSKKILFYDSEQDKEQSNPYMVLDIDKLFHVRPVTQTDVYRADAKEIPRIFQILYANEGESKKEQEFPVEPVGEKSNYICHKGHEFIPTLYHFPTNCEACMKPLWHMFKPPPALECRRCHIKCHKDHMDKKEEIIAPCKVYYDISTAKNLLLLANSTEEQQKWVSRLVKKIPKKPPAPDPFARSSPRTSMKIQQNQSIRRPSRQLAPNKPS
Serine/threonine-protein kinase Nek7 (Homo sapiens), sequence (Q8TDX7 whole entry, looked up): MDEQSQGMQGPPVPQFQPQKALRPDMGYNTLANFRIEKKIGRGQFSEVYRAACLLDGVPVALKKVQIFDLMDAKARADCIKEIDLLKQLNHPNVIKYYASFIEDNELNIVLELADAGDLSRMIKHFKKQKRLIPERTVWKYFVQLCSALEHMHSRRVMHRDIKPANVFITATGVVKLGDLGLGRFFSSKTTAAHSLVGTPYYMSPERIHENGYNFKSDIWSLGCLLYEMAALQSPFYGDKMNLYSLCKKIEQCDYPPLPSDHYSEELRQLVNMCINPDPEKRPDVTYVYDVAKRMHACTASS
Serine/threonine-protein kinase 33 (Homo sapiens), sequence (Q9BYT3 whole entry, looked up): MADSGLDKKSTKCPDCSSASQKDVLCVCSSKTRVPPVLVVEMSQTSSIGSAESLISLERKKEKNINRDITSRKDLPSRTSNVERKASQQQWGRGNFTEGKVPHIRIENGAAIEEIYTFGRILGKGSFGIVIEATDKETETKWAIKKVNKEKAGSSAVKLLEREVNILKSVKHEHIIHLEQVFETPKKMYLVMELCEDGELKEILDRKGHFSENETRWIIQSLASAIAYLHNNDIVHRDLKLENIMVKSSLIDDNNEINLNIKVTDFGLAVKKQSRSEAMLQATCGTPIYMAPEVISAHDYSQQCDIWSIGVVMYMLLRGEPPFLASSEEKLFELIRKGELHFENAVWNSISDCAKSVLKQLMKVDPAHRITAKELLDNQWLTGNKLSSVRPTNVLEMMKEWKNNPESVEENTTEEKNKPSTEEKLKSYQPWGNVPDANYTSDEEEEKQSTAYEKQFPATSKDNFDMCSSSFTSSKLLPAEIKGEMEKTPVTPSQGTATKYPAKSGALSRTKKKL
Serine/threonine-protein kinase Chk1 (Homo sapiens), sequence (O14757 whole entry): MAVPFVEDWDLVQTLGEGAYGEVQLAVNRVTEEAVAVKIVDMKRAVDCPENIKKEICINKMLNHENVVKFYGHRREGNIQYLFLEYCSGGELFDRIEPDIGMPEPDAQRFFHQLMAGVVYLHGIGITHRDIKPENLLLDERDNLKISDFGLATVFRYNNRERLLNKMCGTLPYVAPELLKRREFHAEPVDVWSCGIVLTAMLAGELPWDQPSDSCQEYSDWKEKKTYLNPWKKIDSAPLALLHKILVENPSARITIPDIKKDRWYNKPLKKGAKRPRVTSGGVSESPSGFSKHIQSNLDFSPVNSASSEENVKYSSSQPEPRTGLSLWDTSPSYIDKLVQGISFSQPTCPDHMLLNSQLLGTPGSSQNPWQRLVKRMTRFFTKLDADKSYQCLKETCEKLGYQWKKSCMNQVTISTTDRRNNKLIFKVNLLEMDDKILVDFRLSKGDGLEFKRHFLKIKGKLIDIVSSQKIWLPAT

`CN(C)C(=O)c1cc2cnc(Nc3ccc(NC(=O)CCCCCCCN=C=S)cc3)nc2n1C1CCCC1` was tested, and the viability at 0.25 µM (A549) was 77.9%, the viability at 0.25 µM (NCI-H1299 [1]) was 96.7% and the Activity (NCI-H1299 [2]) was 2.24%. The inhibition [3] was 49%, the inhibition [4] was 27% and the inhibition [5] was 79%. The inhibition [6] was -9%, the inhibition [7] was 32% and the inhibition [8] was 12%. The inhibition [9] was -6%, the inhibition [10] was 66% and the inhibition [11] was 72%. It also gave an inhibition [12] of 59%, an inhibition [13] of 27% and an inhibition [14] of 28%. For the same molecule, the inhibition [15] was -3%, the inhibition [16] was 3% and the inhibition [17] was 5%. The inhibition (Homo sapiens) was 0%, the inhibition [18] was 27% and the inhibition [19] was 23%. The inhibition [20] was 0%.
